Measured values from ChEMBL document CHEMBL4190408 (J Med Chem, 2018).

What was measured:
Format in all cases: toxicity, organism-based
Settings in all cases: salmonella enterica subsp. enterica serovar typhimurium, s9, 48 h
Salmonella typhimurium [1] = assay: Genotoxicity in Salmonella typhimurium TA98 up to 1000 uM after 2 days in presence or absence of liver S9 fraction by Ames test
Procedure, shortened: (§1)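 MiniAMES (MPF format) with Salmonella typhimurium TA98, TA100 and TA1537, with and without S9 metabolic activation. 2-day incubation, top concentration 1000 µM.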

Salmonella typhimurium [2] = assay: Genotoxicity in Salmonella typhimurium TA1537 up to 1000 uM after 2 days in presence or absence of liver S9 fraction by Ames test; procedure, shortened: as §1
Salmonella typhimurium [3] = assay: Genotoxicity in Salmonella typhimurium TA100 up to 1000 uM after 2 days in presence or absence of liver S9 fraction by Ames test; procedure, shortened: as §1

Measured: Activity

COc1ccc(N)c(C)c1.Cl
Non-Toxic: all assays above
